The text below walks through data of PMC2717697 (The Journal of General Physiology, 2009).

What is called Ki is the dissociation constant of the complex between target and ligand, obtained from inhibition or displacement.

Where a chain is given by its changes, count along the chain named.

Common to all, as to type: cell-based
The target of assay [1] is T1, E363Q mutant CNGA1 channel (Bos taurus, UniProt Q00194, E363Q).
T1 sequence (Q00194 1-690 E363Q): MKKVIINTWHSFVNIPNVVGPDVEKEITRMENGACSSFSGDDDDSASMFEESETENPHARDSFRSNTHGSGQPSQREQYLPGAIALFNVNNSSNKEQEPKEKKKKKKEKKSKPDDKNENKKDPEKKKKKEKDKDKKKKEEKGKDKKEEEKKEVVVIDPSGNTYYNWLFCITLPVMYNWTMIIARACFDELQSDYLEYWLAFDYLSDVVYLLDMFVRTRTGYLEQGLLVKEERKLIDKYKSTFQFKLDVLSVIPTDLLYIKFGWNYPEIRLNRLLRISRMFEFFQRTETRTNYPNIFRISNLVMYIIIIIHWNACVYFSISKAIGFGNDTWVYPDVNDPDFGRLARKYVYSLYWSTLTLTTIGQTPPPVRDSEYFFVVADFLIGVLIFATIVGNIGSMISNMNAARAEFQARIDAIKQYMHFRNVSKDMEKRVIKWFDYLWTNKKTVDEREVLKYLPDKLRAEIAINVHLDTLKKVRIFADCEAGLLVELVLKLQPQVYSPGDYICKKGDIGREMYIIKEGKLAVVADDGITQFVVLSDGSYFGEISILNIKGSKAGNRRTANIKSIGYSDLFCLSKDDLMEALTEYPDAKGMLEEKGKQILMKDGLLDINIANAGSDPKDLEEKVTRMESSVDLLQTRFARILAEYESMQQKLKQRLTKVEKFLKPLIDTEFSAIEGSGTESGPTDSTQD
In words: Block of E363Q single-channel currents by extracellular Mg^2+. A digest of the protocol: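 Xenopus laevis oocytes were collagenase-defolliculated, cRNA-injected, and kept at 18°C. […] E363Q single-channel currents were recorded at 120 or −120 mV with or without 0.1 mM extracellular Mg2+, one patch per trace. Filtering was 1 kHz and sampling 10 kHz. Amplitudes are mean ± SEM, n = 5–20.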

For assay [2], the system named is WT and E363Q CNGA1 channels. As to conditions: fit of Eq. 1 to G-V relations 10 to 200 mV, WT and E363Q together.
In the next assay the target is T2, wild-type CNGA1 channels (Bos taurus, UniProt Q00194).
T2 sequence (Q00194 1-690): T1 sequence (Q00194 1-690 E363Q) with Q363E

The target of assay [3] is T1, E363Q mutant CNGA1 channel.
In assay [4] the target is T3, I390A mutant CNGA1 channel (Bos taurus, UniProt Q00194, I390A).
T3 sequence (Q00194 1-690 I390A): T1 sequence (Q00194 1-690 E363Q) with Q363E, I390A
Description: Voltage-dependent block by intracellular PhTx, I390A. A digest of the protocol: (§1)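 WT or mutant CNGA1 cRNA was injected into collagenase-defolliculated Xenopus oocytes. […] I-V curves were taken from −80 mV holding with steps of −200 to 200 mV in 10-mV increments. No-cGMP currents were subtracted as background. Recordings were made with or without 10 µM intracellular PhTx, and fraction unblocked (I/Io) was reported as mean ± SEM, n = 4–6.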

In assay [5] the target is T4, T389A mutant CNGA1 channel (Bos taurus, UniProt Q00194, T389A).
T4 sequence (Q00194 1-690 T389A): T1 sequence (Q00194 1-690 E363Q) with Q363E, T389A
Description: Voltage-dependent block by intracellular PhTx, T389A. A digest of the protocol: as §1

The target in assay [6] is T5, V384A mutant CNGA1 channel (Bos taurus, UniProt Q00194, V384A).
T5 sequence (Q00194 1-690 V384A): T1 sequence (Q00194 1-690 E363Q) with Q363E, V384A
Description: Voltage-dependent block by intracellular PhTx, V384A. A digest of the protocol: as §1

Assay [7] deals with T6, I386A mutant CNGA1 channel (Bos taurus, UniProt Q00194, I386A).
T6 sequence (Q00194 1-690 I386A): T1 sequence (Q00194 1-690 E363Q) with Q363E, I386A
Description: Voltage-dependent block by intracellular PhTx, I386A. The gist of the method: as §1

In assay [8] the target is T7, wild-type (WT) CNGA1 channel (Bos taurus, UniProt Q00194).
T7 sequence (Q00194 1-690): T1 sequence (Q00194 1-690 E363Q) with Q363E
In words: Voltage-dependent block by intracellular PhTx, wild type. A digest of the protocol: as §1

Assay [9] has as its target T8, F387A mutant CNGA1 channel (Bos taurus, UniProt Q00194, F387A).
T8 sequence (Q00194 1-690 F387A): T1 sequence (Q00194 1-690 E363Q) with Q363E, F387A
In words: Voltage-dependent block by intracellular PhTx, F387A. A digest of the protocol:
as §1

[10] abbreviates: read-out: appKd, Boltzmann fit of I/Io at 10 µM intracellular PhTx.
Setting [11] is: valence of block, Boltzmann fit.

Consider `[Mg+2]` [Mg^2+], for which the Ki in assay [1] (read-out: estimated Ki, −120 mV, estimated from 37% reduction at 100 µM) is 170000 nM. Moreover, the “reduction of single-channel current amplitude” value in [1] (−120 mV, 100 µM external Mg^2+) is 37%.

With `Nc1nc2c(ncn2[C@@H]2O[C@@H]3COP(=O)(O)O[C@H]3[C@H]2O)c(=O)[nH]1` [cGMP, cyclic GMP], the “Hill coefficient (n)” value in [2] was determined as 1.44 ± 0.06; at wild-type CNGA1 channels (common to −200 and 200 mV) it was 1.48 ± 0.03; in assay [3] (common to 40 and 200 mV) it was 1.44 ± 0.01. Also, in assay [2] (read-out: KL), the Kd is 78000 ± 4000 nM. The entries for the “valence factor of KL” value (on wild-type CNGA1 channels; in [3]) were 0.04 and −0.1, respectively. Also, on wild-type CNGA1 channels (over 400 mV (−200 to 200 mV)), the “variation of KL” value is given as “twofold”.

For philanthotoxin [PhTx], the Kd in assay [4] (setting [10]) was determined as 1200 nM; in [5] (setting [10]) it was 1600 nM; in assay [6] (setting [10]), 3500 nM; in assay [7] (setting [10]), 830 nM; in [8] (setting [10]) it was 1600 nM; in assay [9] (setting [10]), 52000 nM. For the same compound, the Z in assay [4] (setting [11]) is reported as 2.67 ± 0.08; in assay [5] (setting [11]) it was 2.25 ± 0.06; in assay [6] (setting [11]) it was 2.81 ± 0.09; in assay [7] (setting [11]) it was 2.55 ± 0.07; in assay [8] (setting [11]), 2.48 ± 0.07; in assay [9] (setting [11]), 0.96 ± 0.02.
